Data taken from ChEMBL document CHEMBL3227977, “L-Chlorozotocin” (J Med Chem, 1979).

Assays:
L1210 [1] = test: Antineoplastic activity against mouse L1210 cells allografted in CDF1 mouse assessed as median day of death at 24 mg/kg, ip administered on day 1 post-tumor cell implantation (reference value: 8 days); assay type: functional; details: route intraperitoneal
In short: (§1)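 Male CDF1 mice were inoculated ip with 10⁵ L1210 cells. Drug in physiological saline was given ip as a single dose on day 1 postimplant, at the maximum non-toxic dose relative to the concurrent LD10. There were 10 mice per test group and 30 in the control group, followed for 60 days. Median day of death counted dying mice only. Increase in life span excluded survivors.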

L1210 [2] = test: Antineoplastic activity against mouse L1210 cells allografted in CDF1 mouse assessed as tumor growth inhibition at 24 mg/kg, ip administered on day 1 post-tumor cell implantation; assay type: functional; details: route intraperitoneal
L1210 [3] = test: Antineoplastic activity against mouse L1210 cells allografted in CDF1 mouse assessed as increase in host life span at 24 mg/kg, ip administered on day 1 post-tumor cell implantation; assay type: functional; details: route intraperitoneal; in short: as §1
[4] = Therapeutic index, ratio of ED50 for antineoplastic activity against mouse L1210 cells allografted in CDF1 mouse to LD10 for CDF1 mouse; details: read-out: TI
In short: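 The therapeutic index is the fraction of the single-dose LD10 that gave 50% 60-day survival: ED50 divided by LD10. ED50 came from log-dose probit-survival plots in L1210-bearing male CDF1 mice (10⁵ cells ip, single ip dose in saline on day 1). LD10 came from concurrent toxicity controls.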

L1210 [5] = test: Antineoplastic activity against mouse L1210 cells allografted in CDF1 mouse assessed as dose causing 50% 60-day host survival at 24 mg/kg, ip administered on day 1 post-tumor cell implantation; assay type: functional; details: route intraperitoneal; in short: as §1
Mus musculus = test: Toxicity in ip dosed CDF1 mouse; assay type: organism-based; details: in vivo
In short: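 Single-dose LD10 was found in concurrent toxicity controls using normal (non-tumor-bearing) mice, run alongside the L1210 survival experiment, with drug in physiological saline given ip.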

SMILES | Time (L1210 [1]) | LCK (L1210 [2]) | Activity (L1210 [3]) | selectivity ratio [4] | ED50 (L1210 [5]) | LD10 (Mus musculus)
O=NN(CCCl)C(=O)N[C@@H]1C(O)O[C@@H](CO)[C@H](O)[C@H]1O (some centres not stated) | 15 days | >=6 | 87% | 0.64 | 21 mg/kg | 33 mg/kg
O=NN(CCCl)C(=O)N[C@H]1C(O)O[C@H](CO)[C@@H](O)[C@@H]1O (some centres not stated) [CHLOROZOTOCIN] | 13 days | >=6 | 62% | 0.7 | 21 mg/kg | 30 mg/kg
